Results published in article PMC10582678 (Clinical and Translational Science, 2023).
Entries after “also recorded” stand apart in the source; their conditions may differ.

How the values were obtained:
[1] = Safety, adverse events, multiple ascending doses; type: in vivo, human; conditions: n (%)
How it was run: (§1)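 Safety was monitored by vital signs, clinical laboratory tests, physical examination, 12-lead ECG, AEs and SAEs. AEs were coded with MedDRA 23.1 and graded by CTCAE 5.0. Subjects were discharged 6 days after the last dose, with a follow-up visit 8–14 days after the last dose. The safety set comprised randomized subjects who received active drug or placebo and had post-dose safety data.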

[2] = Safety, adverse events, whole study; type: in vivo, human
How it was run: as §1

[3] = among 57 subjects who received SN1011

For `N#CN1C[C@H](n2nc(-c3ccc(Oc4ccc(Cl)cn4)cc3)c(C(N)=O)c2N)CCC12CC2` [SN1011, 5-amino-3-(4-((5-chloro-2-pyridinyl)oxy)phenyl)-1-((6R)-4-cyano-4-azaspiro[2.5]octan-6-yl)-1H-pyrazole-4-carboxamide], the Mouth ulceration ([1]; MAD 200 mg QD, any grade) was 0, the Oropharyngeal pain ([1]; MAD 200 mg QD, any grade) was 0 and the Sinus arrythmia ([1]; MAD 200 mg QD, any grade) was 0. For the same compound, the “Upper respiratory tract infection” value ([1]; MAD 200 mg QD, any grade) was 0, the Increased blood cholesterol ([1]; MAD 200 mg QD) was 0 and the “Treatment discontinuation due to AEs” value ([1]; MAD 200 mg QD) was 0. The AEs ([1]; MAD 400 mg QD, any grade) was 4 (66.7), the Abdominal discomfort ([1]; MAD 400 mg QD, any grade) was 0 and the Constipation ([1]; MAD 400 mg QD, any grade) was 0. For the same compound, the Decreased leukocyte count ([1]; MAD 400 mg QD, any grade) was 1 (16.7), the Decreased lymphocyte count ([1]; MAD 400 mg QD, any grade) was 0 and the Decreased neutrophil count ([1]; MAD 400 mg QD, any grade) was 2 (33.3). The Dermatitis allergic ([1]; MAD 400 mg QD, any grade) was 0, the Dyspepsia ([1]; MAD 400 mg QD, any grade) was 0 and the “Increased ALT” value ([1]; MAD 400 mg QD, any grade) was 0. The “Increased AST” value ([1]; MAD 400 mg QD, any grade) was 0, the Increased blood bilirubin ([1]; MAD 400 mg QD, any grade) was 0 and the Increased blood creatinine ([1]; MAD 400 mg QD, any grade) was 2 (33.3). The Increased blood triglycerides ([1]; MAD 400 mg QD, any grade) was 2 (33.3), the Lethargy ([1]; MAD 400 mg QD, any grade) was 0 and the Mouth ulceration ([1]; MAD 400 mg QD, any grade) was 0. For the same compound, the Sinus arrythmia ([1]; MAD 400 mg QD, any grade) was 1 (16.7), the “Upper respiratory tract infection” value ([1]; MAD 400 mg QD, any grade) was 1 (16.7) and the Increased blood cholesterol ([1]; MAD 400 mg QD) was 0. The “Treatment discontinuation due to AEs” value ([1]; MAD 400 mg QD) was 0, the AEs ([1]; MAD 600 mg QD, any grade) was 5 (83.3) and the Abdominal discomfort ([1]; MAD 600 mg QD, any grade) was 1 (16.7). For the same compound, the Constipation ([1]; MAD 600 mg QD, any grade) was 1 (16.7), the Decreased leukocyte count ([1]; MAD 600 mg QD, any grade) was 2 (33.3) and the Decreased lymphocyte count ([1]; MAD 600 mg QD, any grade) was 1 (16.7). The Decreased neutrophil count ([1]; MAD 600 mg QD, any grade) was 2 (33.3), the Dermatitis allergic ([1]; MAD 600 mg QD, any grade) was 2 (33.3) and the Dyspepsia ([1]; MAD 600 mg QD, any grade) was 1 (16.7). The “Increased ALT” value ([1]; MAD 600 mg QD, any grade) was 1 (16.7), the “Increased AST” value ([1]; MAD 600 mg QD, any grade) was 1 (16.7) and the Increased blood bilirubin ([1]; MAD 600 mg QD, any grade) was 1 (16.7). The Increased blood creatinine ([1]; MAD 600 mg QD, any grade) was 0, the Increased blood triglycerides ([1]; MAD 600 mg QD, any grade) was 2 (33.3) and the Lethargy ([1]; MAD 600 mg QD, any grade) was 1 (16.7). For the same compound, the Mouth ulceration ([1]; MAD 600 mg QD, any grade) was 1 (16.7), the Oropharyngeal pain ([1]; MAD 600 mg QD, any grade) was 1 (16.7) and the Sinus arrythmia ([1]; MAD 600 mg QD, any grade) was 0. The Increased blood cholesterol ([1]; MAD 600 mg QD) was 0, the “Treatment discontinuation due to AEs” value ([1]; MAD 600 mg QD) was 0 and the AEs ([1]; MAD All SN1011, N = 18) was 12 (66.7). The Abdominal discomfort ([1]; MAD All SN1011, N = 18) was 1 (5.6), the Constipation ([1]; MAD All SN1011, N = 18) was 1 (5.6) and the Decreased leukocyte count ([1]; MAD All SN1011, N = 18) was 4 (22.2). For the same compound, the Decreased lymphocyte count ([1]; MAD All SN1011, N = 18) was 1 (5.6), the Decreased neutrophil count ([1]; MAD All SN1011, N = 18) was 5 (27.8) and the Dermatitis allergic ([1]; MAD All SN1011, N = 18) was 2 (11.1). For the same compound, the Dyspepsia ([1]; MAD All SN1011, N = 18) was 1 (5.6), the “Increased ALT” value ([1]; MAD All SN1011, N = 18) was 2 (11.1) and the “Increased AST” value ([1]; MAD All SN1011, N = 18) was 2 (11.1). For the same compound, the Increased blood bilirubin ([1]; MAD All SN1011, N = 18) was 2 (11.1), the Increased blood cholesterol ([1]; MAD All SN1011, N = 18) was 0 and the Increased blood creatinine ([1]; MAD All SN1011, N = 18) was 2 (11.1). For the same compound, the Increased blood triglycerides ([1]; MAD All SN1011, N = 18) was 6 (33.3), the Lethargy ([1]; MAD All SN1011, N = 18) was 1 (5.6) and the Mouth ulceration ([1]; MAD All SN1011, N = 18) was 1 (5.6). For the same compound, the Oropharyngeal pain ([1]; MAD All SN1011, N = 18) was 1 (5.6), the Sinus arrythmia ([1]; MAD All SN1011, N = 18) was 1 (5.6) and the “Treatment discontinuation due to AEs” value ([1]; MAD All SN1011, N = 18) was 0. The “Upper respiratory tract infection” value ([1]; MAD All SN1011, N = 18) was 1 (5.6), the serious adverse events ([2]; all parts of the study) was “No serious adverse events; also recorded: no SAEs were reported” and the “subjects who experienced AEs” value [2, 3] was 28. The “total number of AEs” value [2, 3] was 55.
